Measured values published in ChEMBL document CHEMBL3244273, “Analgesic activity of novel spiro heterocycles. 2-Amino-7-oxa-3-thia-1-azaspiro[5,5]undec-1-enes and related compounds” (J Med Chem, 1978).
The source made the active and inactive calls.

Experiments:
[1] = tested on: Mus musculus; experiment: Analgesic activity in po dosed CF-1 mouse assessed as reduction in phenylquinone-induced writhing responses administered 15 mins prior to phenylquinone challenge; type: functional
[2] = tested on: Rattus norvegicus; experiment: Analgesic activity against po dosed yeast-induced inflamed foot Sprague-Dawley rat model assessed as increase in pain threshold in inflamed paw measured after 2 hrs; type: functional
[3] = Retardation factor of the compound using benzene-ethyl acetate at ratio of 1:1 as solvent system by thin layer chromatography; type: physicochemical
[4] = species on record: Rattus norvegicus; experiment: Antiinflammatory activity against mycobacterial adjuvant-induced arthritis in rat; type: functional, organism-based
[5] = tested on: Rattus norvegicus; experiment: Analgesic activity in po dosed Sprague-Dawley rat by tail flick assay; type: functional
[6] = Acute toxicity in po dosed CF-1S mouse assessed as mortality measured for 5 days; type: organism-based; settings: in vivo
Outline: (§1)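 Male and female CF-1S mice (17-25 g) received the compound suspended in gum acacia solution, orally or intraperitoneally, in groups of six to ten per dose level. Mortality was followed for 24 h after ip dosing and for 5 days after oral dosing. LD50 was calculated by the Miller-Tainter method.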

[7] = Acute toxicity in ip dosed CF-1S mouse assessed as mortality measured for 24 hrs; type: organism-based; settings: in vivo; outline: as §1
[8] = tested on: Mus musculus; experiment: Analgesic activity in CF-1 mouse assessed as reduction in phenylquinone-induced writhing responses at 200 mg/kg, po administered 15 mins prior to phenylquinone challenge; type: functional
Outline: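 Fifteen min later they received 0.25 mL ip of 0.02% 2-phenyl-1,4-benzoquinone in 19:1 water-ethanol. Writhes were counted for 5 min starting 10 min after the injection, and % protection was calculated versus vehicle controls.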

[9] = Retardation factor of the compound using benzene-triethylamine at ratio of 9:1 as solvent system by thin layer chromatography; type: physicochemical
[10] = Mus musculus, CF-1, po, read-out: ED50
[11] = Rattus norvegicus, Sprague-Dawley, po, 2 h, read-out: ED50

| SMILES | ED50 [1, 10] | ED50 [2, 11] | Activity [4] | other results |
| --- | --- | --- | --- | --- |
| COc1ccc2c3c1O[C@H]1[C@@H](O)C=C[C@H]4[C@@H](C2)N(C)CC[C@@]341.COc1ccc2c3c1O[C@H]1[C@@H](O)C=C[C@H]4[C@@H](C2)N(C)CC[C@@]341.O.O=P(O)(O)O.O=P(O)(O)O [CODEINE PHOSPHATE] | 18 mg/kg | 40 mg/kg | – | – |
| O=C(/N=C1\NCCCS1)c1ccc(F)cc1 | > 100 mg/kg | > 200 mg/kg | inactive | Rf [3]: 0.36 |
| O=C(/N=C1\NC2(CCCCO2)CCS1)c1ccccc1Cl (stereo not given) | > 200 mg/kg | – | inactive | – |
| O=C(/N=C1\NC2(CCCCO2)CCS1)c1cccc(F)c1 (stereo not given) | 9.2 mg/kg | 1.3 mg/kg | inactive | – |
| c1ccc(/N=C2\NC3(CCCCO3)CCS2)cc1 (racemic) | > 200 mg/kg | > 100 mg/kg | – | Rf [3]: 0.45 |
| O=C(/N=C1\NC2(CCCCO2)CCS1)c1ccc([N+](=O)[O-])cc1 (stereo not given) | 28 mg/kg | 0.9 mg/kg | inactive | – |
| O=C(/N=C1\SCCCN1C(=O)c1ccc(F)cc1)c1ccc(F)cc1 | – | – | – | Rf [3]: 0.5 |
| O=C(/N=C1\NC2(CCCCO2)CCS1)c1ccc(Br)cc1 (stereo not given) | > 200 mg/kg | 3.2 mg/kg | inactive | – |
| O=C(/N=C1\NC2(CCCCO2)CCS1)c1ccc(F)cc1 (stereo in doubt; 33) [listing 1 of 2 here] | – | – | – | ED50 [1]: 49 mg/kg; ED50 [2]: 2 mg/kg; ED50 [5]: 22.3 mg/kg; LD50 at 120 h [6]: 630 mg/kg; LD50 at 24 h [7]: 1370 mg/kg |
| NC1=NC2(CCCCO2)CCC1.O=C(O)/C=C\C(=O)O (racemic) | > 200 mg/kg | > 50 mg/kg | – | – |
| COc1ccc(C(=O)/N=C2\NC3(CCCCO3)CCS2)cc1OC (stereo not given) | 200 mg/kg | 4.5 mg/kg | inactive | inhibition in vivo at 200 mg/kg [8]: -75% |
| S=C(/N=C1\NC2(CCCCO2)CCS1)Nc1ccccc1 (racemic) | 200 mg/kg | > 200 mg/kg | inactive | inhibition in vivo at 200 mg/kg [8]: -48% |
| O=C(/N=C1\NC2(CCCCO2)CCS1)c1ccco1 (stereo not given) | 42 mg/kg | – | inactive | – |
| O=C(/N=C1\NC2(CCCCO2)CCS1)c1ccc(F)cc1 (single isomer, unassigned; (+)) [listing 1 of 2 here] | – | – | inactive | – |
| Cl.O=C(/C=C/c1ccccc1)/N=C1\NC2(CCCCO2)CCS1 (stereo not given) | 17 mg/kg | 2.5 mg/kg | inactive | – |
| O=C(/N=C1\NC2(CCCCO2)CCS1)c1ccc(F)cc1 (single isomer, unassigned; (-)) | – | 1.8 mg/kg | – | ED50 [1]: 28 mg/kg |
| CC1(C(=O)/N=C2\NC3(CCCCO3)CCS2)CCCCC1 (stereo not given) | > 200 mg/kg | 16 mg/kg | inactive | – |
| CNC1=NC2(CCCCO2)CCS1 (racemic) | 52 mg/kg | 21 mg/kg | inactive | – |
| CC(=O)Oc1ccccc1C(=O)O [ASPIRIN] | 82 mg/kg | 50 mg/kg | – | – |
| CCC(=O)O[C@](Cc1ccccc1)(c1ccccc1)[C@H](C)CN(C)C [PROPOXYPHENE] | 48 mg/kg | 60 mg/kg | – | – |
| O=C(/N=C1\NC2(CCCCO2)CCS1)c1cccs1 (stereo not given) | 48 mg/kg | 3.8 mg/kg | inactive | – |
| CC(C)(C)C(=O)/N=C1\NC2(CCCCO2)CCS1 (stereo not given) | 200 mg/kg | 29 mg/kg | inactive | inhibition in vivo at 200 mg/kg [8]: -53% |
| c1ccc(CNC2=NC3(CCCCO3)CCS2)cc1 (racemic) | > 200 mg/kg | > 100 mg/kg | inactive | Rf [3]: 0.15; Rf [9]: 0.5 |
| Cl.c1ccc(C2=NC3(CCCCO3)CCS2)cc1 (racemic) | > 200 mg/kg | > 200 mg/kg | – | – |
| O=C(/N=C1\NC2(CCCCO2)CCS1)C12CC3CC(CC(C3)C1)C2 (stereo not given) | > 200 mg/kg | 14 mg/kg | inactive | – |
| O=C1c2ccccc2C(=O)N1C1=NC2(CCCCO2)CCS1 (racemic) | 14.8 mg/kg | 7 mg/kg | inactive | – |
| CN1CC[C@]23c4c5ccc(O)c4O[C@H]2[C@@H](O)C=C[C@H]3[C@H]1C5.CN1CC[C@]23c4c5ccc(O)c4O[C@H]2[C@@H](O)C=C[C@H]3[C@H]1C5.O=S(=O)(O)O | 4.8 mg/kg | 25 mg/kg | – | ED50 [5]: 29.3 mg/kg |

| SMILES | ED50 [1, 10] | ED50 [2, 11] | Activity [4] | other results |
| --- | --- | --- | --- | --- |
| NC1=NC2(CCCC(c3ccccc3)O2)CCS1.O=C(O)/C=C\C(=O)O (stereo not given) | 64 mg/kg | > 200 mg/kg | – | – |
| O=C(/N=C1\NC2(CCCCO2)CCS1)c1ccc(F)cc1 (single isomer, unassigned; (+)) [listing 2 of 2 here] | – | – | – | ED50 [1]: 8.8 mg/kg |
| O=C(/N=C1\NC2(CCCCO2)CCS1)c1cccc(C(F)(F)F)c1 (stereo not given) | > 200 mg/kg | 11 mg/kg | inactive | – |
| CC(=O)/N=C1\NC2(CCCCO2)CCS1 (stereo not given) | 3.1 mg/kg | 1.9 mg/kg | inactive | – |
| NC1=NC2(CCCCO2)CCS1.O=C(O)/C=C\C(=O)O (racemic) | 3.6 mg/kg | 0.6 mg/kg | inactive | ED50 [5]: 12 mg/kg; LD50 at 120 h [6]: 120 mg/kg; LD50 at 24 h [7]: 33 mg/kg |
| NC1=NC2(CCCO2)CCS1.O=C(O)/C=C\C(=O)O (racemic) | 15 mg/kg | 4 mg/kg | inactive | – |
| O=C(/N=C1\NC2(CCCCO2)CCS1)c1cccc2ccccc12 (stereo not given) | > 200 mg/kg | 28 mg/kg | – | – |
| CC(=O)N(Cc1ccccc1)C1=NC2(CCCCO2)CCS1 (stereo not given) | – | – | – | Rf [3]: 0.37 |
| N#Cc1ccc(C(=O)/N=C2\NC3(CCCCO3)CCS2)cc1 (stereo not given) | 60 mg/kg | 1 mg/kg | inactive | – |
| COc1cc(C(=O)/N=C2\NC3(CCCCO3)CCS2)cc(OC)c1OC (stereo not given) | > 200 mg/kg | > 200 mg/kg | inactive | – |
| O=C(/N=C1\NC2(CCCCC2)CCS1)c1ccc(F)cc1 | > 200 mg/kg | > 100 mg/kg | inactive | – |
| O=C(/N=C1\NC2(CCCCO2)CCS1)c1cccc([N+](=O)[O-])c1 (stereo not given) | > 200 mg/kg | 8.2 mg/kg | inactive | – |
| O=C(/N=C1\NC2(CCCCO2)CCS1)c1ccccc1O (stereo not given) | > 200 mg/kg | > 200 mg/kg | inactive | – |
| CCCCC1C(=O)N(c2ccccc2)N(c2ccccc2)C1=O [PHENYLBUTAZONE] | 45 mg/kg | 25 mg/kg | – | – |
| COc1cccc(OC)c1C(=O)/N=C1\NC2(CCCCO2)CCS1 (stereo not given) | > 200 mg/kg | > 200 mg/kg | inactive | – |
| O=C(/N=C1\NC2(CCCCO2)CCS1)c1ccccc1 (stereo not given) | 5 mg/kg | 2.6 mg/kg | inactive | – |
| CC1CCCC2(CCSC(N)=N2)O1.O=C(O)/C=C\C(=O)O (stereo not given) | 25 mg/kg | 3.2 mg/kg | – | – |
| O=C(/N=C1\NC2(CCCCO2)CCS1)c1ccc(F)cc1 (stereo in doubt; 33) [listing 2 of 2 here] | – | – | inactive | – |
| COc1ccc(C(=O)/N=C2\NC3(CCCCO3)CCS2)cc1 (stereo not given) | 62 mg/kg | 6 mg/kg | inactive | – |
| O=C(/N=C1\NC2(CCCCO2)CCS1)c1ccc(Cl)cc1 (stereo not given) | 1.1 mg/kg | 2.4 mg/kg | inactive | – |
| Cc1cc(C)c(C(=O)/N=C2\NC3(CCCCO3)CCS2)c(C)c1 (stereo not given) | > 200 mg/kg | > 200 mg/kg | inactive | – |
| O=C(/N=C1\NC2(CCCCO2)CCS1)Nc1ccccc1 (racemic) | > 200 mg/kg | > 200 mg/kg | – | – |
| Cl.O=C(/N=C1\NC2(CCCO2)CCS1)c1ccc(F)cc1 (stereo not given) | 14.8 mg/kg | 2 mg/kg | inactive | – |
| Cc1ccc(C(=O)/N=C2\NC3(CCCCO3)CCS2)cc1 (stereo not given) | 60 mg/kg | 0.9 mg/kg | inactive | ED50 [5]: > 25 mg/kg; LD50 at 120 h [6]: 1120 mg/kg; LD50 at 24 h [7]: > 400 mg/kg |
| NC1=NC2(CCCCC2)CCS1.O=C(O)/C=C\C(=O)O | 6.6 mg/kg | 19 mg/kg | inactive | ED50 [5]: > 50 mg/kg |
| COc1ccc2c(c1)c(CC(=O)O)c(C)n2C(=O)c1ccc(Cl)cc1 [INDOMETHACIN] | 8.8 mg/kg | 1.2 mg/kg | – | – |
